Measured values reported in ChEMBL document CHEMBL1629704, “Inhibition of dengue virus by an ester prodrug of an adenosine analog” (Antimicrob Agents Chemother, 2010).
pEC50: −log10 of the molar value. Activity calls are given as the source filed them. No cut-off for these calls is given here.

What was measured:
Rattus norvegicus [1] = test: Tmax in Wistar rat assessed as NITD449 level at 84.1 mg/kg, po by LC-MS-MS analysis; type: ADME, organism-based; set-up: dose 84.1 mg/kg, route oral; conditions: in vivo
Summary of the method: (§1)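 Fasted female Wistar rats were dosed orally with the prodrug in 20% solutol HS15, 30% PEG 300, 50% 100 mM citrate pH 3. Groups of three were serially bled 0.17–48 h. Plasma parent levels came from LC-MS-MS (MRM, LLOQ 9.2 ng/ml) and noncompartmental modeling. F used dose-corrected AUC versus parent i.v. at 5.9 mg/kg.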

dengue virus type 2 [2] = test: Antiviral activity against Dengue virus 2 NGC infected in human A549 cells by CFI assay; type: functional, organism-based
Summary of the method: (§2)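 CFI assay: A549 cells seeded 2 × 10^4/well, infected next day (MOI 0.3 for DENV-2) with compound-virus mixture for 1 h, then refed with compound-containing medium. On day 2 cells were methanol-fixed at 4°C and intracellular E protein detected by ELISA (4G2 primary, HRP anti-mouse secondary). EC50 is the average of two independent experiments.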

Mus musculus [3] = test: Tmax in CD-1 mouse assessed as NITD449 level at 24.2 mg/kg, po by LC-MS-MS analysis; type: ADME, organism-based; set-up: dose 24.2 mg/kg, route oral; conditions: in vivo
Summary of the method: (§3)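 Female CD-1 mice given the prodrug orally, formulated in 10% ethanol, 30% PEG 400, 60% D5W. Blood from three animals at 0.08, 0.25, 0.5, 1, 2, 4, 8, 16, 24 h; heparinized plasma extracted with acetonitrile-methanol-acetic acid. Parent nucleoside was quantified by LC-MS-MS (MRM, LLOQ 9.2 ng/ml) and noncompartmental analysis was run. F = dose-corrected AUC p.o./AUC i.v., with i.v. parent at 5 mg/kg.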

Chikungunya virus = test: Antiviral activity against Chikungunya virus infected in african green monkey Vero cells after 22 hrs by plaque assay; type: functional, cell-based
dengue virus type 2 [4] = test: Antiviral activity against Dengue virus 2 NGC infected in human A549 cells after 2 days by CFI assay in presence of 40 mg/ml human serum albumin; type: functional, organism-based; conditions: A549, 48 h
Summary of the method: (§4)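 Modified CFI: A549 cells infected with DENV-2 New Guinea C (MOI 0.3) for 1 h without compound. Inoculum then replaced with medium containing compound dilutions plus the stated HSA and/or AGP. On day 2, cells methanol-fixed and intracellular E protein detected by ELISA (4G2 primary, HRP anti-mouse secondary); EC50 derived.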

Yellow fever virus = test: Antiviral activity against Yellow fever virus 17D infected in african green monkey Vero cells after 48 hrs by plaque assay; type: functional, cell-based
West Nile virus = test: Antiviral activity against West Nile virus infected in african green monkey Vero cells assessed as inhibition of RNA replication after 24 hrs by luciferase assay; type: functional, organism-based
Summary of the method: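 Vero cells infected at MOI about 0.1 with WNV replicon-packaged virus-like particles carrying luciferase, then treated with compound. Luciferase was read 24 h postinfection, relative to mock-treated cells set at 100%; n = 3.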

Mus musculus [5] = test: Cmax in CD-1 mouse assessed as NITD449 level at 24.2 mg/kg, po by LC-MS-MS analysis; type: ADME, organism-based; set-up: dose 24.2 mg/kg, route oral; conditions: in vivo; summary of the method: as §3
Mus musculus [6] = test: AUC (0 to infinity) in CD-1 mouse assessed as NITD449 level at 24.2 mg/kg, po by LC-MS-MS analysis; type: ADME, organism-based, Plasma; set-up: dose 24.2 mg/kg, route oral, time infinity; conditions: in vivo; summary of the method: as §3
dengue virus type 2 [7] = test: Antiviral activity against Dengue virus-2 NGC infected in hamsters BHK21 cells assessed as inhibition of viral RNA synthesis at 3 uM after 2 to 4 hrs of infection by luciferase assay; type: functional, organism-based; conditions: BHK-21
dengue virus type 2 [8] = test: Antiviral activity against Dengue virus 2 NGC infected in human A549 cells after 2 days by CFI assay in presence of 2 mg/ml alpha-1-acid glycoprotein; type: functional, organism-based; conditions: A549, 48 h; summary of the method: as §4
dengue virus type 1 = test: Antiviral activity against Dengue virus 1 MY10245 infected in human A549 cells by CFI assay; type: functional, organism-based; summary of the method: as §2
Rattus norvegicus [9] = test: AUC (0 to infinity) in Wistar rat assessed as NITD449 level at 26.5 mg/kg, po by LC-MS-MS analysis; type: ADME, organism-based, Plasma; set-up: time infinity, dose 26.5 mg/kg, route oral; conditions: in vivo
Summary of the method: (§5)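 Female Wistar rats, fasted overnight until 4 h postdose, given the prodrug orally in 10% ethanol, 30% PEG 400, 60% D5W. Serial blood from groups of three at 0.17–48 h. Parent nucleoside in plasma was measured by LC-MS-MS (LLOQ 9.2 ng/ml) with noncompartmental analysis. F was corrected for dose against parent i.v. at 5.9 mg/kg.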

Rattus norvegicus [10] = test: Cmax in Wistar rat assessed as NITD449 level at 84.1 mg/kg, po by LC-MS-MS analysis; type: ADME, organism-based; set-up: dose 84.1 mg/kg, route oral; conditions: in vivo; summary of the method: as §1
dengue virus type 2 [11] = test: Antiviral activity against Dengue virus 2 NGC infected in human A549 cells after 2 days by CFI assay in presence of 40 mg/ml human serum albumin and 2 mg/ml alpha-1-acid glycoprotein; type: functional, organism-based; conditions: A549, 48 h; summary of the method: as §4
dengue virus type 2 [12] = test: Antiviral activity against Dengue virus 2 TSV01 infected in AG129 mouse assessed as reduced viremia by 3 mg/kg, po BID for 3 days measured on day 4 by plaque assay; type: functional
Summary of the method: (§6)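 AG129 mice (lacking IFN-α/β and IFN-γ receptors) were inoculated i.p. with 2 × 10^6 PFU DENV-2 in 0.4 ml. Immediately afterwards, 0.2 ml compound in ethanol-PEG-D5W (10:30:60) was given by oral gavage twice daily for 3 days. Day-4 blood viremia was measured by plaque assay; 6 or 8 mice per group.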

Hepatitis C virus = test: Antiviral activity against HCV subtype 1b infected in human Huh-7 cells after 48 hrs by luciferase assay; type: functional, organism-based; conditions: Hepacivirus hominis, genotype 1b
Summary of the method: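 Huh-7 cells bearing a luciferase-reporting HCV genotype 1b replicon were incubated with compound. Luciferase was read at 48 h posttreatment and efficacy estimated from signal reduction; n = 3.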

dengue virus type 4 = test: Antiviral activity against Dengue virus 4 MY22713 infected in human A549 cells by CFI assay; type: functional, organism-based; summary of the method: as §2
Rattus norvegicus [13] = test: Oral bioavailability in Wistar rat assessed as NITD449 level at 84.1 mg/kg by LC-MS-MS analysis; type: ADME, organism-based; conditions: in vivo; summary of the method: as §1
Rattus norvegicus [14] = test: Cmax in Wistar rat assessed as NITD449 level at 26.5 mg/kg, po by LC-MS-MS analysis; type: ADME, organism-based; set-up: dose 26.5 mg/kg, route oral; conditions: in vivo; summary of the method: as §5
dengue virus type 2 [15] = test: Antiviral activity against Dengue virus 2 TSV01 infected in AG129 mouse assessed as reduced viremia by 25 mg/kg, po BID for 3 days measured on day 4 by plaque assay; type: functional; summary of the method: as §6
dengue virus type 2 [16] = test: Antiviral activity against Dengue virus 2 MY10340 infected in human A549 cells by CFI assay; type: functional, organism-based; summary of the method: as §2
dengue virus type 2 [17] = test: Antiviral activity against Dengue virus-2 NGC infected in hamsters BHK21 cells assessed as inhibition of viral RNA synthesis at 3 uM after 24 to 40 hrs of infection by luciferase assay; type: functional, organism-based; conditions: BHK-21
Summary of the method: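 DENV-2 luciferase replicon (structural genes deleted) RNA was electroporated into BHK-21 cells, then cells were immediately incubated with compound. Luciferase was read at time points. Signals at 2–4 h p.t. reflect input translation and at 24–40 h p.t. reflect RNA synthesis; n = 3, mean ± SD.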

dengue virus type 2 [18] = test: Antiviral activity against Dengue virus-2 NGC infected in hamsters BHK21 cells assessed as inhibition of viral RNA synthesis at 1 uM after 2 to 4 hrs of infection by luciferase assay; type: functional, organism-based; conditions: BHK-21
dengue virus type 2 [19] = test: Antiviral activity against Dengue virus 2 TSV01 infected in AG129 mouse assessed as reduced viremia by 10 mg/kg, po BID for 3 days measured on day 4 by plaque assay; type: functional; summary of the method: as §6

C#C[C@@]1(O)[C@H](OC(=O)C(C)C)[C@@H](COC(=O)C(C)C)O[C@H]1n1cc(C(N)=O)c2c(N)ncnc21
Tmax (Rattus norvegicus [1]): 30 min | pEC50 (dengue virus type 2 [2]): 6.16 | Tmax (Mus musculus [3]): 4.8 min | Activity (Chikungunya virus): Active | pEC50 (dengue virus type 2 [4]): 6.10 | Activity (Yellow fever virus): Active | Activity (West Nile virus): Active | Cmax (Mus musculus [5]): 6.01 µM | AUC (Mus musculus [6]): 12.6 µM·h | Activity (dengue virus type 2 [7]): Active | pEC50 (dengue virus type 2 [8]): 6.12 | pEC50 (dengue virus type 1): 6.27 | AUC (Rattus norvegicus [9]): 13.7 µM·h | Cmax (Rattus norvegicus [10]): 14.2 µM | pEC50 (dengue virus type 2 [11]): 6.07 | fold change (FC) (dengue virus type 2 [12]): 2.7 | Activity (Hepatitis C virus): Active | pEC50 (dengue virus type 4): 6.15 | F (Rattus norvegicus [13]): 10% | Cmax (Rattus norvegicus [14]): 3.65 µM | fold change (FC) (dengue virus type 2 [15]): 30 | pEC50 (dengue virus type 2 [16]): 6.24 | Activity (dengue virus type 2 [17]): Active | Activity (dengue virus type 2 [18]): Active | fold change (FC) (dengue virus type 2 [19]): 4.4
